What was measured:
[1] = MRT in male Wistar Han rat at 300 mg/kg, po administered as single dose post overnight fasting measured upto 24 hrs by LC-MS/MS analysis; format: ADME, organism-based; conditions: in vivo
Summary of the method: (§1)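 Male Wistar Han rats were given single oral rising doses of 10, 100 or 300 mpk. AUC, Cmax, Tmax and MRT were derived from plasma exposure.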

[2] = MRT in male Wistar Han rat at 100 mg/kg, po administered as single dose post overnight fasting measured upto 24 hrs by LC-MS/MS analysis; format: ADME, organism-based; conditions: in vivo; summary of the method: as §1
[3] = MRT in male Wistar Han rat at 10 mg/kg, po administered as single dose post overnight fasting measured upto 24 hrs by LC-MS/MS analysis; format: ADME, organism-based; conditions: in vivo; summary of the method: as §1
[4] = Tmax in male Wistar Han rat at 300 mg/kg, po administered as single dose post overnight fasting measured upto 24 hrs by LC-MS/MS analysis; format: ADME, organism-based; conditions: in vivo; summary of the method: as §1
[5] = Tmax in male Wistar Han rat at 100 mg/kg, po administered as single dose post overnight fasting measured upto 24 hrs by LC-MS/MS analysis; format: ADME, organism-based; conditions: in vivo; summary of the method: as §1
[6] = Tmax in male Wistar Han rat at 10 mg/kg, po administered as single dose post overnight fasting measured upto 24 hrs by LC-MS/MS analysis; format: ADME, organism-based; conditions: in vivo; summary of the method: as §1
[7] = Cmax in male Wistar Han rat at 300 mg/kg, po administered as single dose post overnight fasting measured upto 24 hrs by LC-MS/MS analysis; format: ADME, organism-based; design: route oral, dose 300 mg/kg, time <=24; conditions: in vivo; summary of the method: as §1
[8] = Cmax in male Wistar Han rat at 100 mg/kg, po administered as single dose post overnight fasting measured upto 24 hrs by LC-MS/MS analysis; format: ADME, organism-based; design: route oral, dose 100 mg/kg, time <=24; conditions: in vivo; summary of the method: as §1
[9] = Cmax in male Wistar Han rat at 10 mg/kg, po administered as single dose post overnight fasting measured upto 24 hrs by LC-MS/MS analysis; format: ADME, organism-based; design: route oral, dose 10 mg/kg, time <=24; conditions: in vivo; summary of the method: as §1
[10] = AUC in male Wistar Han rat at 300 mg/kg, po administered as single dose post overnight fasting measured upto 24 hrs by LC-MS/MS analysis; format: ADME, organism-based; design: route oral, dose 300 mg/kg, time <=24; conditions: in vivo; summary of the method: as §1
[11] = AUC in male Wistar Han rat at 100 mg/kg, po administered as single dose post overnight fasting measured upto 24 hrs by LC-MS/MS analysis; format: ADME, organism-based; design: route oral, dose 100 mg/kg, time <=24; conditions: in vivo; summary of the method: as §1
[12] = AUC in male Wistar Han rat at 10 mg/kg, po administered as single dose post overnight fasting measured upto 24 hrs by LC-MS/MS analysis; format: ADME, organism-based; design: route oral, dose 10 mg/kg, time <=24; conditions: in vivo; summary of the method: as §1
[13] = Oral bioavailability in Beagle dog at 5 mg/kg post overnight fasting measured upto 24 hrs by LC-MS/MS analysis; format: ADME, organism-based, Canis lupus familiaris; conditions: in vivo
Summary of the method: (§2)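 Overnight-fasted male Wistar Han rats or Beagle dogs, two animals per group, 24 h study. IV in 60% PEG200 (rat 2 mg/kg, dog 1 mg/kg). PO in 10% Tween (rat 10 mg/kg, dog 5 mg/kg). Blood sampled up to 24 h, plasma separated by centrifugation, and drug measured by LC/MS. MRT reported for the IV route.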

[14] = Drug concentration in Beagle dog at 5 mg/kg, po measured after 24 hrs by LC/MS analysis; format: ADME, organism-based, Canis lupus familiaris; conditions: in vivo, read-out: Drug uptake; summary of the method: as §2
[15] = Cmax in Beagle dog at 5 mg/kg, po administered post overnight fasting measured upto 24 hrs by LC-MS/MS analysis; format: ADME, organism-based, Canis lupus familiaris; design: route oral, dose 5 mg/kg, time <=24; conditions: in vivo; summary of the method: as §2
[16] = AUC in Beagle dog at 5 mg/kg, po administered post overnight fasting measured upto 24 hrs by LC-MS/MS analysis; format: ADME, organism-based, Canis lupus familiaris; design: route oral, dose 5 mg/kg, time <=24; conditions: in vivo; summary of the method: as §2
[17] = Clearance in Beagle dog at 1 mg/kg, iv administered post overnight fasting measured upto 24 hrs by LC-MS/MS analysis; format: ADME, organism-based, Canis lupus familiaris; conditions: in vivo; summary of the method: as §2
[18] = Mean residence time in Beagle dog at 1 mg/kg, iv administered post overnight fasting measured upto 24 hrs by LC-MS/MS analysis; conditions: in vivo

Structure (SMILES): COC(=O)N[C@H](C(=O)N1CCC[C@H]1c1ncc(-c2cc(F)c3c(c2)OC(c2ccc4c(c2)OCCC4)n2c-3cc3cc(-c4cnc([C@@H]5CCCN5C(=O)[C@@H](NC(=O)OC)C(C)C)[nH]4)ccc32)[nH]1)C(C)C.Cl.Cl (stereo partly drawn)
- MRT [1]: 11 h
- MRT [2]: 13 h
- MRT [3]: 8.5 h
- Tmax [4]: 8 h
- Tmax [5]: 5 h
- Tmax [6]: 5 h
- Cmax [7]: 400 nM
- Cmax [8]: 350 nM
- Cmax [9]: 40 nM
- AUC at 24 h [10]: 4.9 µM·h
- AUC at 24 h [11]: 5.9 µM·h
- AUC at 24 h [12]: 0.42 µM·h
- bioavailability [13]: 16%
- concentration at 24 h [14]: 51 nM
- Cmax [15]: 1220 nM
- AUC at 24 h [16]: 6.92 µM·h
- clearance [17]: 2 mL/min/kg
- MRT [18]: 11.4 h
